From PubChem BioAssay
HUVEC prolif 384 – inhibitors of HUVEC proliferation, primary screen, cell-based, 384-well. CellTiter-Glo luminescence, 72 h; stronger effect = lower value. viability, % at 10 µM (by protocol). 86,000 tested, 1.1% active;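 active = viability at or below 30%; inactive = viability above 30%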;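 also: 100% = median luminescence of DMSO-only cell control wells on each plate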
Fibroblast inh – antiproliferative effect on LL 47 fibroblasts – human, LL 47 cells, CellTiter-Glo luminescence, primary screen; LL 47 human lung fibroblast viability, ATP luminescence; stronger effect = lower value; viability, % at 10 µM; 85,000 tested, 1.1% active;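 active = viability at or below 50% in the single dose screen; inactive = viability above 50%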;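 also: compound exposure lasted 72 h before the ATP readout; 100% = median luminescence of untreated cell-only wells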
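test system = LL 47 human lung fibroblasts | amount = 1,150 fibroblasts seeded per well | medium = 15% FBS in IMEM | times = overnight cell rest, 72 h compound treatment at 37 °C | measured by = CellTiter-Glo luminescence measuring cellular ATP | read-out = viability percentage against median untreated-cell control | benchmarks = cell-only wells, no compound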
Jurkat viability – cytotoxicity toward Jurkat T cells, primary screen, cytotoxicity control, cell-based, Jurkat E6.1, 60K MLSMR library | 56,000 tested, 1.2% active | inhibition, % at 4 µM | Jurkat E6.1 viability, ATP luminescence, 48 h;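 active = inhibition above the mean inhibition of all tested compounds plus 3 SD, cut at about 28% in these data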
H69AR growth 86K – proliferation blockers of H69AR lung cancer cells, primary screen, cell-based, human, 86K library | 85,000 tested, 6% active | H69AR lung tumor viability, ATP luminescence, 72 h; stronger effect = lower value | AID 598, 2007 | viability, % at 10 µM;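 active = viability at or below 40%; inactive = viability above 40%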;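 also: multidrug resistant small cell line overexpressing MRP-1 efflux transporter; 100% = mean luminescence of untreated control wells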
F-actin modifier – modifiers of F-actin cytoskeleton organization, primary screen, imaging, HUVEC, phalloidin staining, high-content imaging; HUVEC TNFa F-actin phalloidin imaging; inhibition, % at 2 µM; 91,000 tested, 0.18% active;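 active = inhibition above the batch mean plus 3 SD and confirmed as a hit by visual image inspection, cut at about 30% in these data, passing the limit was not always enough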
PTK2B oligo ant – antagonists of Pyk2 self-association, primary screen, Q293 cells, FERM NanoBiT luminescence, HTS. stronger effect = lower value. z-score (the deposit names both 25 µM and 10 µM). 99,000 tested, 0.83% active. Protein-tyrosine kinase 2-beta (Homo sapiens), Q14289;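 active = Z-score of -3 or lower, scaled per plate to the spread of control and sample wells; inactive = z-score above -3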;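 also: negative z-score means lost luminescence so less FERM oligomerization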
The depositor's hits bear a star; · = not tested or not shown. In the library only some 6% were active in any assay of this set; here they are far more common.

SMILES | HUVEC prolif 384 | Fibroblast inh | Jurkat viability | H69AR growth 86K | F-actin modifier | PTK2B oligo ant
CCc1cc(-c2n[nH]c(C)c2Oc2ccc(C(C)C)cc2)c(O)cc1O | 2.5* | 74.0 | · | 1.1* | -6.1 | -1.74
CCOC(=O)Cc1csc(NC(=O)CCS(=O)(=O)Cc2ccccc2)n1 | 93.6 | 92.0 | -3.9 | 117.1 | 2.1 | 0.6
C=CCn1c(COc2ccccc2)nnc1SC(C)C(=O)N/N=C/c1cc(Cl)ccc1O (centres undefined) | · | · | · | · | -5.5 | 0.5
CCc1c(C#N)c(SCc2c(C)noc2C)nc2c1C(=O)CC(C)(C)C2 | 92.0 | 101.5 | · | 74.5 | · | ·
Cc1cccc(NC(=O)c2c(O)c3cccc4c3n(c2=O)CC4)c1 | 96.1 | 109.4 | · | 72.1 | -12.2 | ·
CCOC(=O)c1cnn2c(C(F)(F)F)cc(-c3ccccc3)nc12 | 96.8 | 95.6 | 4.5 | 67.2 | · | 0.27
CCOC(=O)c1c(C)[nH]c(C)c1C(=O)COC(=O)c1ccc(Cl)c(S(=O)(=O)NCc2ccccc2)c1 | · | · | · | · | -2.6 | -1.86
C=C(C)COc1ccc(-c2[nH]ncc2Oc2ccccc2OCC)c(O)c1 | 27.3* | 56.0 | -3.1 | · | -7.0 | 1.11
CCOc1ccc(NC2c3ccccc3C(=O)N2Cc2ccco2)cc1 (centres undefined) | 106.8 | 89.2 | 12.4 | 81.9 | 2.0 | ·
C=CCn1c(SCc2c(C)noc2C)nc2cc(C(=O)O)ccc2c1=O | 47.3 | 85.1 | 69.2* | 94.2 | · | 1.06
CCc1nnc(NC(=O)C2c3ccccc3Oc3ccccc32)s1 | 92.3 | 88.1 | · | 88.8 | 46.4* | -1.95
CCOC(=O)c1c(C)n(CCNC(C)=O)c2ccc(O)cc12 | 95.3 | 90.2 | · | 77.6 | -2.1 | 0.2
CCCCc1ccc(Nc2nc(CCC)cc(=O)[nH]2)cc1 | 2.5* | 75.2 | 2.8 | 57.7 | 5.2 | -1.03
Cc1ccc(NC(=O)COc2ccc(/C(N)=N/O)cc2)cc1C | 73.8 | 102.1 | · | 73.0 | · | ·
COc1ccc(CC(=O)Nc2ccc(-c3noc(-c4ccc(Cl)cc4)n3)cc2)cc1 | 42.6 | 19.1* | · | 5.1* | 16.2 | 0.39
Clc1ccc(OCc2nn3c(-c4ccco4)nnc3s2)c(Cl)c1 | 102.0 | 94.3 | -13.5 | 34.4* | -18.4 | 0.36
COc1ccc(Cn2c(-c3ccco3)nc3oc4cc(OC)ccc4c(=O)c3c2=O)cc1 | 73.1 | 98.1 | -2.3 | 19.9* | · | 1.29
CC(=O)Cn1c(N2CCC(Cc3ccccc3)CC2)nc2c1c(=O)[nH]c(=O)n2C | 82.8 | 90.3 | 2.8 | 65.6 | 31.3* | 0.1
Nc1nnc(CC(=O)NCc2ccccc2)s1 | 99.5 | · | -1.1 | 92.3 | 1.5 | 0.28
Oc1cccc2ccc(/C=C/c3cccs3)nc12 | 59.6 | 14.1* | · | 12.0* | -13.1 | 0
C=CCNC(=O)CCCOc1ccc(C)cc1 | 94.1 | 100.6 | · | 106.4 | -23.4 | 0.89
COc1ccc(CCN2C(=O)C3C4CC(C5C(C(=O)O)=NOC45)C3C2=O)cc1OC (centres undefined) | 102.9 | 97.3 | · | 92.7 | 3.5 | -0.89
O=C(Nc1ccc(-c2noc(COc3ccccc3Cl)n2)cc1)c1ccco1 | 35.0 | 98.9 | · | 29.3* | 7.2 | -0.91
COc1ccc(NC(=O)Cc2nn(C)c(=O)c3ccccc23)c2ncccc12 | 110.8 | 93.1 | -2.4 | 84.5 | · | ·
O=C(NC1CCCC1)C(c1ccccc1)N(C(=O)c1ccno1)c1ccccc1 (centres undefined) | 97.0 | 99.8 | · | 92.8 | 0.0 | -1.93
SMILES | HUVEC prolif 384 | Fibroblast inh | Jurkat viability | H69AR growth 86K | F-actin modifier | PTK2B oligo ant
Cc1ccccc1-n1ncc2c([N+](=O)[O-])cc([N+](=O)[O-])cc21 | 6.3* | 64.8 | · | 25.0* | -4.5 | -0.18
O=C(NCC1CCCO1)c1onc(CSc2ccc(F)c(F)c2)c1C(=O)O (centres undefined) | · | · | · | · | 19.4 | ·
COC(=O)c1c(C)n(-c2ccc(C)cc2)c2ccc(O)cc12 | 26.9* | 88.0 | · | 23.0* | · | -1.72
Cc1ccc(C2NC(=O)NC(O)(C(F)(F)F)C2C(=O)c2cccs2)o1 (centres undefined) | 16.9* | 98.4 | -4.0 | 103.8 | 9.8 | 0.18
Cc1ccc2oc3c(c(=O)c2c1)C(c1cccc(O)c1)N(c1ccccn1)C3=O (centres undefined) | 89.9 | 97.6 | -6.0 | 85.6 | · | ·
CCCn1c2ccc(/C(C)=N\O)cc2c2cc(/C(C)=N/O)ccc21 | 82.5 | 89.8 | · | 27.1* | -7.0 | -1.32
Cc1ccccc1-n1c(SCC(=O)c2cc(C)n(C)c2C)nnc1-c1ccncc1 | 121.1 | 105.5 | 12.3 | 92.7 | 15.2 | 0.69
COc1ccc(C=O)cc1CSc1nnc(COc2cccc3cccnc23)o1 | 73.3 | 94.5 | · | 85.3 | 4.3 | -0.76
CC(C)Cn1c(N)c(C(=O)NCC2CCCO2)c2nc3ccccc3nc21 (centres undefined) | 74.0 | 80.3 | 1.5 | 36.0* | 0.8 | -0.76
COc1cccc(/C=C/C(=O)c2c(O)cc(C)oc2=O)c1O | 60.5 | 68.6 | · | 4.0* | · | -0.31
CC(=Nc1ccccc1)C1=C(O)COC1=O | 114.8 | 108.8 | · | 105.4 | 10.8 | 0.67
Cn1c(=O)c2c(nc(NCc3ccc4c(c3)OCO4)n2Cc2ccc(F)cc2)n(C)c1=O | 57.2 | 83.5 | · | 23.0* | -4.7 | -2.92
CCN(CC)C(=O)CN1C(=O)COCC1=O | 95.2 | 104.1 | · | 108.3 | -17.4 | -0.3
Cn1c(C(=O)NCc2cccs2)cc2c(=O)n(C)c3ccccc3c21 | 68.7 | 81.0 | 0.3 | 39.8* | 4.0 | ·
O=C(NCC1c2ccccc2CCN1C(=O)CN1C(=O)c2ccccc2C1=O)C1CCCCC1 (centres undefined) | 98.7 | 100.6 | · | 100.7 | · | 0.92
CCCCCn1c(N2CCC(Cc3ccccc3)CC2)nc2c1c(=O)[nH]c(=O)n2C | 7.5* | 93.1 | -3.5 | 19.6* | -7.6 | ·
COCCn1c(SCC(=O)Nc2sccc2C(N)=O)nc2cc(Cl)ccc2c1=O | 56.9 | 73.8 | · | 60.7 | 4.3 | -3.04*
O=C(NCc1ccco1)c1nn2c(C(F)(F)F)cc(-c3cccs3)nc2c1Br | 65.9 | 79.4 | · | 32.4* | 7.8 | -0.87
CCC(Cc1ccccc1)NC(=O)CSc1ccsc1[N+](=O)[O-] (centres undefined) | 111.3 | 98.5 | · | 68.7 | 9.5 | -0.89
CCn1c2ccccc2c2cc(NC(=O)C3CCN(S(=O)(=O)c4cccs4)CC3)ccc21 | 39.0 | 92.4 | · | 21.0* | · | -1
Oc1c(C=Nc2cccc3cccnc23)sc2ccccc12 | 4.2* | 42.2* | · | 17.1* | -1.5 | ·
CCn1c(SCC(=O)NCc2ccccc2)nc2c(c1=O)SC(C)C2 (centres undefined) | 92.0 | 95.2 | · | 87.3 | -21.0 | ·
CN1C(=O)C(O)(CC(=O)c2ccc3c(c2)OCO3)c2ccccc21 (centres undefined) | 108.8 | 95.5 | -7.7 | 88.9 | -8.7 | 0.47
CCOC(=O)C1=C(N)n2c(s/c(=C/c3ccccc3)c2=O)=C(C(=O)OCC)C1c1ccccc1 (centres undefined) | 98.6 | 66.5 | · | 9.5* | 8.1 | ·
Cc1sc(/N=C/c2ccccc2O)c(C#N)c1C | 81.8 | 97.5 | · | 104.3 | · | ·
N#Cc1c2n(c(=S)n(-c3ccccn3)c1=O)CCCCC2 | 89.9 | 97.8 | 8.2 | 82.0 | 9.6 | 1.6
